Results taken from ChEMBL document CHEMBL1275403 (J Med Chem, 2010).

Columns and labels:
[1] = Cytotoxicity against mouse ScGT1 cells assessed as cell viability at 0.2 uM after 5 days by calcein-AM assay; type: cell-based; conditions: read-out: Activity
Summary of the method: (§1)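 ScGT1 cells in DMEM with 10% FBS were plated at 25000 cells/well. Compounds were dissolved in DMSO, diluted in PBS and added at 10 nM–10 μM. Cells were incubated 5 days at 37 °C, 5% CO2. Viability was read by calcein-AM fluorescence as average percent viable cells versus untreated control. Values are mean of three experiments with SD.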

[2] = Cytotoxicity against mouse ScGT1 cells assessed as cell viability at 1 uM after 5 days by calcein-AM assay; type: cell-based; conditions: read-out: Activity; summary of the method: as §1
[3] = tested on: ScGT1; assay: Antiprion activity against scrapie prion protein-infected mouse ScGT1 cells assessed as accumulation of PrPSc at 0.2 uM after 5 days by Western blotting; type: cell-based
Summary of the method: (§2)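 ScGT1 cells in DMEM with 10% FBS were split 1:10 into Petri dishes and grown 2 days at 37 °C, 5% CO2. Non-toxic compound concentrations (10 nM–2 μM) were then added. After 5 days, cell proteins were extracted, quantified, proteinase K-digested and western-blotted. PK-resistant PrPSc was quantified by densitometry. EC50 is half-maximal inhibition. Values are mean of three experiments with SD.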

[4] = tested on: ScGT1; assay: Antiprion activity against scrapie prion protein-infected mouse ScGT1 cells assessed as accumulation of PrPSc at 1 uM after 5 days by Western blotting; type: cell-based; summary of the method: as §2
[5] = Antioxidant activity in mouse ScGT1 cells assessed as inhibition of ROS formation at 1 uM after 3 hrs by TBARS assay; type: functional; conditions: ScGT1, 3 h
Summary of the method: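 ScGT1 cells were treated at 1 μM, and lipid hydroperoxides and aldehydes were measured by the TBARS assay. Results are expressed as average percent TBARS of treated cells versus untreated cells. A water-soluble vitamin E derivative served as positive control. Values are mean ± SD, n = 3.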

[6] = Cytotoxicity against mouse ScGT1 cells assessed as cell viability at EC50 after 5 days by calcein-AM assay; type: cell-based; conditions: read-out: INH; summary of the method: as §1
[7] = Inhibition of scrapie prion protein-mediated lag phase prion fibril formation after 72 hrs by amyloid seeding assay
Summary of the method: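 In vitro amyloid seeding assay of recombinant PrP fibril formation, with compounds at 2 μM. The read-out is lag phase in hours, compared against an untreated control. Significance was tested by Student's t-test, n = 4.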

[8] = Antiprion activity against scrapie prion protein-infected mouse ScGT1 cells assessed as accumulation of PrPSc after 5 days by Western blotting; type: cell-based; conditions: ScGT1, 120 h; summary of the method: as §2

Row | SMILES | viability at 120 h, 0.2 µM [1] [%] | viability at 120 h, 1 µM [2] [%] | inhibition [3] [%] | inhibition [4] [%] | inhibition at 1 µM [5] [%] | viability at 120 h [6] [%] | TIME [7] [h] | EC50 [8] [nM]
1 | COc1ccc2nc3cc(Cl)ccc3c(NCCNC3=CC(=O)C(NCCNc4c5ccc(Cl)cc5nc5ccc(OC)cc45)=CC3=O)c2c1 | 80.1 | 18.2 | 3.1 |  |  |  |  | 
2 | COc1ccc2nc3cc(Cl)ccc3c(NCCCNCCCNC3=CC(=O)C(NCCCNCCCNc4c5ccc(Cl)cc5nc5ccc(OC)cc45)=CC3=O)c2c1 | 65.8 | 1.5 | 5.4 |  |  |  |  | 
3 | COc1ccc2nccc(NCCCNC3=CC(=O)C(NCCCNc4ccnc5ccc(OC)cc45)=CC3=O)c2c1 |  | 87.2 |  | 4.7 |  |  |  | 
4 | COc1ccc2nc3cc(Cl)ccc3c(NCCCN3CCN(CCCNc4c5ccc(Cl)cc5nc5ccc(OC)cc45)CC3)c2c1 |  | 75.6 |  | 102 | 93 | 92.4 | 55 | 320
5 | O=C1C=C(NCCNc2c3c(nc4ccccc24)CCCC3)C(=O)C=C1NCCNc1c2c(nc3ccccc13)CCCC2 |  | 108 |  | 7.1 |  |  |  | 
6 | Cc1c(C)c2c(c(C)c1O)CCC(C)(C(=O)O)O2 (configuration not stated) [TROLOX] |  |  |  |  | 71 |  |  | 
7 | O=C1C=C(NCCCNc2ccnc3cc(Cl)ccc23)C(=O)c2ccccc21 |  | 94.3 |  | 2.9 |  |  |  | 
8 | O=C1C=C(NCCCNc2c3c(nc4cc(Cl)ccc24)CCCC3)C(=O)C=C1NCCCNc1c2c(nc3cc(Cl)ccc13)CCCC2 |  | 78.6 |  | 105 | 69 | 102 | 57 | 170
9 | O=C1C=C(NCCCNCCCNc2ccnc3cc(Cl)ccc23)C(=O)C=C1NCCCNCCCNc1ccnc2cc(Cl)ccc12 |  | 105 |  | 49.1 | 83 | 91.3 | 40 | 1200
10 | O=C1C=C(NCCCNCCCNc2c3c(nc4ccccc24)CCCC3)C(=O)C=C1NCCCNCCCNc1c2c(nc3ccccc13)CCCC2 |  | 95.4 |  | 3.4 |  |  |  | 
11 | O=C1C=C(NCCNc2ccnc3cc(Cl)ccc23)C(=O)C=C1NCCNc1ccnc2cc(Cl)ccc12 |  | 115 |  | 6.2 |  |  |  | 
12 | O=C1C=C(NCCCNc2ccnc3cc(Cl)ccc23)C(=O)C=C1NCCCNc1ccnc2cc(Cl)ccc12 |  | 100 |  | 85.5 | 83 | 99.6 | 53 | 730
13 | COc1ccc2nc3cc(Cl)ccc3c(NCCCNC3=CC(=O)C(NCCCNc4c5ccc(Cl)cc5nc5ccc(OC)cc45)=CC3=O)c2c1 |  | 65.5 |  | 89.7 | 83 | 75.2 | 45 | 680
